Assays:
[1] = pKa value of compound was evaluated; type: physicochemical
Plasmodium falciparum [2] = assay: Antimalarial activity against Plasmodium falciparum K1; type: functional, organism-based
Summary of the method: (§1)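 P. falciparum (Thai isolates; K1 uncloned, T9-96 cloned) kept in continuous culture in human erythrocytes, RPMI 1640 with 25 mM HEPES, 32 mM NaHCO3, 10% human serum, gassed 3% O2/4% CO2/93% N2. 48-h assay at 1% initial parasitaemia, 5% haematocrit; drugs from ethanol stocks (final <1% ethanol).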

Plasmodium falciparum [3] = assay: Antimalarial activity against Plasmodium falciparum T9-96; type: functional, organism-based; summary of the method: as §1

| Compound | pKa [1] | IC50 (Plasmodium falciparum [2]) [nM] | IC50 (Plasmodium falciparum [3]) [nM] |
| --- | --- | --- | --- |
| CCN(CC)Cc1cc(Nc2ccnc3cc(Cl)ccc23)ccc1O | 4.95 | 24 | 20 |
| CCN(CC)Cc1cc(Nc2ccnc3cc(Cl)ccc23)ccc1F | 4.39 | 59 | 40 |
| CCN(CC)Cc1cc(Nc2ccnc3cc(Cl)ccc23)cc(F)c1O | 3.96 | 42 | 37 |
| CCN(CC)Cc1cc(Nc2ccnc3cc(Cl)ccc23)c(F)c(F)c1O | 3.42 | 56 | 40 |
| CCN(CC)Cc1c(O)cc(F)c(Nc2ccnc3cc(Cl)ccc23)c1F | 2.59 | 41 | 34 |
| CCN(CC)Cc1c(O)c(F)c(F)c(Nc2ccnc3cc(Cl)ccc23)c1F | 2.17 | 500 | 291 |
